Laboratory results published in the M2OR odorant receptor database.

Assays:
Conditions in all cases: stereoisomer not certain
[1] = molecular target: T1, OR6C65 (Homo sapiens) (UniProt A6NJZ3)
T1 sequence (whole entry): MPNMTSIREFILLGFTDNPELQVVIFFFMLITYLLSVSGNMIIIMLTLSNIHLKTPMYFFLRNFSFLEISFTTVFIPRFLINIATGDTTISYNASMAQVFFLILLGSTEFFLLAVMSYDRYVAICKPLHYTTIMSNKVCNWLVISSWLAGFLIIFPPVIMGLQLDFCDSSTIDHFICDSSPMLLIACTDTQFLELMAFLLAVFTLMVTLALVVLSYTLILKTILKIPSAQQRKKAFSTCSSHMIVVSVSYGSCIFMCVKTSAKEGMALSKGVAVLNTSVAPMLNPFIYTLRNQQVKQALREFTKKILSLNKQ
Outline: (§1)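 Each receptor–molecule pair is labelled responsive or non-responsive (inactive) according to whether the original authors judged the measured signal statistically different from baseline. The data were taken from the main text and supplementary material of published papers and checked for typos and inconsistencies. Assay methods differed by source, with transient luciferase assays in mammalian cell lines being common.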

[2] = molecular target: T2, OR6C68 (Homo sapiens) (UniProt A6NDL8)
T2 sequence (whole entry): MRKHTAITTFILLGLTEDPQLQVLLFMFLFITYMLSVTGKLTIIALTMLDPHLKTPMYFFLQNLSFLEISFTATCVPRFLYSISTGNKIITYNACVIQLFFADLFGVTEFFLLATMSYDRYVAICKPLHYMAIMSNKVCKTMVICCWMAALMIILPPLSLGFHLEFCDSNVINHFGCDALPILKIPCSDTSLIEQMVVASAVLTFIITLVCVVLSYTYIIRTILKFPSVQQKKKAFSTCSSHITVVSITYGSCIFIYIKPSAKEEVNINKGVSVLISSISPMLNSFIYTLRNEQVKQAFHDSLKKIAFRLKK
Outline: as §1

[3] = molecular target: T3, OR6C70 (Homo sapiens) (UniProt A6NIJ9)
T3 sequence (whole entry): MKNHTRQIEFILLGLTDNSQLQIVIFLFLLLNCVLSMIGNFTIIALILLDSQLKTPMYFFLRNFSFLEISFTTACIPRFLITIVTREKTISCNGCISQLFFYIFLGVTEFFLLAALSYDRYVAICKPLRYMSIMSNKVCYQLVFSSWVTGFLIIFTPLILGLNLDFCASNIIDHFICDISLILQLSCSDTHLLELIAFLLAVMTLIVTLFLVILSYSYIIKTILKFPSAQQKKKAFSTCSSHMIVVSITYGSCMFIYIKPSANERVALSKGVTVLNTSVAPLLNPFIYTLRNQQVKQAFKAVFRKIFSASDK
Outline: as §1

[4] = molecular target: T4, OR6C74 (Homo sapiens) (UniProt A6NCV1)
T4 sequence (whole entry): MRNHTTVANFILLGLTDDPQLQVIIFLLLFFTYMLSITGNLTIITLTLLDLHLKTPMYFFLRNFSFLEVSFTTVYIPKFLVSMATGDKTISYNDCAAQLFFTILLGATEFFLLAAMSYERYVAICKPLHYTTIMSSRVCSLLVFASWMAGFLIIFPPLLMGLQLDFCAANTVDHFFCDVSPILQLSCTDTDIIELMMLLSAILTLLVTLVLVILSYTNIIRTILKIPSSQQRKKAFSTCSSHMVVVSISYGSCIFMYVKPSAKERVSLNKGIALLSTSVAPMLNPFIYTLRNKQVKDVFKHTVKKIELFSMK
Outline: as §1

[5] = molecular target: T5, OR6C75 (Homo sapiens) (UniProt A6NL08)
T5 sequence (whole entry): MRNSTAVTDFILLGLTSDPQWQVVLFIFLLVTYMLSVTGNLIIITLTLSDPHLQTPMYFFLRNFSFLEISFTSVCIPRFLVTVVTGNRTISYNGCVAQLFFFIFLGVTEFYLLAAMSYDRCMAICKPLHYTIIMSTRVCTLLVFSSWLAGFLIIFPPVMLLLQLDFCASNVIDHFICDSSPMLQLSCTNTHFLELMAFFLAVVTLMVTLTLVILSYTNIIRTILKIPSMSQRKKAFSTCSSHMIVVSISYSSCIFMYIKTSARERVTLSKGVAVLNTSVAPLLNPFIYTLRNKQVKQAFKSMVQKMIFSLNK
Outline: as §1

[6] = molecular target: T6, OR6C76 (Homo sapiens) (UniProt A6NM76)
T6 sequence (whole entry): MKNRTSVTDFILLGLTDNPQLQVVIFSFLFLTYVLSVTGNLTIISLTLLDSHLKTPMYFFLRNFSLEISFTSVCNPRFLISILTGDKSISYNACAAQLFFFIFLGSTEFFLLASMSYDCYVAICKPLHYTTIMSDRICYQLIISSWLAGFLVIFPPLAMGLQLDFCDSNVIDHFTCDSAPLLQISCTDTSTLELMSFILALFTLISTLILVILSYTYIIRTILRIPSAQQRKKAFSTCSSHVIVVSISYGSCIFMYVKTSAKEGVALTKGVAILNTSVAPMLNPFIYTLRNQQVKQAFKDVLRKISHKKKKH
Outline: as §1

[7] = molecular target: T7, OR6F1 (Homo sapiens) (UniProt Q8NGZ6)
T7 sequence (whole entry): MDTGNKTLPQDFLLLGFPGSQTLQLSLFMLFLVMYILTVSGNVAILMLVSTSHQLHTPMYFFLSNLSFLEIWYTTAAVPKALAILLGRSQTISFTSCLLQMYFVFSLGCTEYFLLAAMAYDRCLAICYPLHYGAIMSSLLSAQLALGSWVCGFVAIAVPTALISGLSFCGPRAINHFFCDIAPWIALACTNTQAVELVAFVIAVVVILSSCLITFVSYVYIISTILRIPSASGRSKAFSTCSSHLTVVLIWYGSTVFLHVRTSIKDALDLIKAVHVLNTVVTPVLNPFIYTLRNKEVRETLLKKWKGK
Outline: as §1

[8] = molecular target: T8, OR6J1 (Homo sapiens) (UniProt Q8NGC5)
T8 sequence (whole entry): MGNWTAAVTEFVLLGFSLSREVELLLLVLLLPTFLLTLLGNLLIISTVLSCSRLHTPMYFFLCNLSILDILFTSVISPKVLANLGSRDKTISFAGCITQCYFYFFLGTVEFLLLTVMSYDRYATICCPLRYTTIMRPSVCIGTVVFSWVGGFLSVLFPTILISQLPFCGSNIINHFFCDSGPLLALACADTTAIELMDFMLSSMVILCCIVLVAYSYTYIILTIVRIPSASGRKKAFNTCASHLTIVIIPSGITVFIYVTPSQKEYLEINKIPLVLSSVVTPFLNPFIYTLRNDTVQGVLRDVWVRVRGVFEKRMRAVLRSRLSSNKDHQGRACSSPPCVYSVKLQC
Outline: as §1

[9] = molecular target: T9, OR6K2 (Homo sapiens) (UniProt Q8NGY2)
T9 sequence (whole entry): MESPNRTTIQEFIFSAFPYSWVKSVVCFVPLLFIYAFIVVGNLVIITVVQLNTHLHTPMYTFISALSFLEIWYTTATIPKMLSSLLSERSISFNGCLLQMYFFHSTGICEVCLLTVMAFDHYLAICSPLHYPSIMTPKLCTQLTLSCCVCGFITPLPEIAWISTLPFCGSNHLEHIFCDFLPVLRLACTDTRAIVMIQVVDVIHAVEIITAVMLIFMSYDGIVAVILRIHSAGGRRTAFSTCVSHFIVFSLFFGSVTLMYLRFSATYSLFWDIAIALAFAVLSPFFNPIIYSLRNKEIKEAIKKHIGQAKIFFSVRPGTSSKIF
Outline: as §1

[10] = molecular target: T10, OR6K3 (Homo sapiens) (UniProt Q8NGY3)
T10 sequence (whole entry): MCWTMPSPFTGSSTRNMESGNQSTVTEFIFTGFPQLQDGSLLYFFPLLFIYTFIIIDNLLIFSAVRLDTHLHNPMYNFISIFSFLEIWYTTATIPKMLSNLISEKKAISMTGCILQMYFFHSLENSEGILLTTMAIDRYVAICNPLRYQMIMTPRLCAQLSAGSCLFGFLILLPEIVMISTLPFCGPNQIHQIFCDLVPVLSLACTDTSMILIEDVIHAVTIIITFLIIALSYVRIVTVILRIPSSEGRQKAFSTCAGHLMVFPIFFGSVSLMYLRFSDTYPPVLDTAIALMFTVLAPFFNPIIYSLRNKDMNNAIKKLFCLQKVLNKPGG
Outline: as §1

[11] = molecular target: T11, OR6K6 (Homo sapiens) (UniProt Q8NGW6)
T11 sequence (whole entry): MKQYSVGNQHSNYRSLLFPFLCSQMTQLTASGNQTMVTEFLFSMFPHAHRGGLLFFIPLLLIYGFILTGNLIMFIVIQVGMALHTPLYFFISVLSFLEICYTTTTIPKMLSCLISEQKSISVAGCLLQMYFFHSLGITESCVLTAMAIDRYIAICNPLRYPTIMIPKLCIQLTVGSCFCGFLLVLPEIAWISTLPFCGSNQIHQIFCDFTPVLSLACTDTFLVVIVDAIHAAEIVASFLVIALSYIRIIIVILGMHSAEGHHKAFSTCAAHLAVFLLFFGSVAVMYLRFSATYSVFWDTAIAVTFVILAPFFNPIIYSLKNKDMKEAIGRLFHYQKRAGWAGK
Outline: as §1

[12] = molecular target: T12, OR6M1 (Homo sapiens) (UniProt Q8NGM8)
T12 sequence (whole entry): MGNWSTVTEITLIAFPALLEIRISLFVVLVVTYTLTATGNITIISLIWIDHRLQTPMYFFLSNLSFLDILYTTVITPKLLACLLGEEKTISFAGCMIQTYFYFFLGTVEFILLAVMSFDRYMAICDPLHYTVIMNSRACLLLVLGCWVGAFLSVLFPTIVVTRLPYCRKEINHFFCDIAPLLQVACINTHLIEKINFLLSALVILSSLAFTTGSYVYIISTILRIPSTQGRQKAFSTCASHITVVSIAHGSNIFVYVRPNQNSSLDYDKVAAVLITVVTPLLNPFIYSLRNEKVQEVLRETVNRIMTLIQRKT
Outline: as §1

[13] = molecular target: T13, OR6N1 (Homo sapiens) (UniProt Q8NGY5)
T13 sequence (whole entry): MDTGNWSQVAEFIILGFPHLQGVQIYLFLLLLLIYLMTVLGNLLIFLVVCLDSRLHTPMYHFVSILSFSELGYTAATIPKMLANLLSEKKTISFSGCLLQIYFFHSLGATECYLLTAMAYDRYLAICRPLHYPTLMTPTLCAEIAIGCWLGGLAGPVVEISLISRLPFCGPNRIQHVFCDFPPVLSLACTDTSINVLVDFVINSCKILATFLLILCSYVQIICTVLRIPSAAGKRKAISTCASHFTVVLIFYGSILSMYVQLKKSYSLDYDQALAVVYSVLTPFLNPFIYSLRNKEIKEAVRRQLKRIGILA
Outline: as §1

[14] = molecular target: T14, OR6N2 (Homo sapiens) (UniProt Q8NGY6)
T14 sequence (whole entry): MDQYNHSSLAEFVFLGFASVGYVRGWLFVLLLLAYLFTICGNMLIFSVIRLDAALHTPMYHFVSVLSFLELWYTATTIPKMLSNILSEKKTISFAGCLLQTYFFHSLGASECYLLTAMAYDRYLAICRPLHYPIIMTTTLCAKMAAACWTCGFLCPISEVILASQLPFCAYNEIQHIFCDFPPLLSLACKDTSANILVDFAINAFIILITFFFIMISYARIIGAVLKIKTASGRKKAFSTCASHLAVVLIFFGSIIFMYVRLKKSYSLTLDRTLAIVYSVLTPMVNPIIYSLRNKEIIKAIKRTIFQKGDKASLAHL
Outline: as §1

[15] = molecular target: T15, OR6P1 (Homo sapiens) (UniProt Q8NGX9)
T15 sequence (whole entry): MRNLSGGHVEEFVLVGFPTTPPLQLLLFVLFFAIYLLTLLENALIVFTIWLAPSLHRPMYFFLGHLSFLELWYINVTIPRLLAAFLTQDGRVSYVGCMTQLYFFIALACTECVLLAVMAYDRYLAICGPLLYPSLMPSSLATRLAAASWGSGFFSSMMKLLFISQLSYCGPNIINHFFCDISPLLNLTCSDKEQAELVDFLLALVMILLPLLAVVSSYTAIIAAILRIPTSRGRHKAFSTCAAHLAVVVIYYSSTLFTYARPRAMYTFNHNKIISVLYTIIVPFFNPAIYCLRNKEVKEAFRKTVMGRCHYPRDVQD
Outline: as §1

[16] = molecular target: T16, OR6Q1 (Homo sapiens) (UniProt Q8NGQ2)
T16 sequence (whole entry): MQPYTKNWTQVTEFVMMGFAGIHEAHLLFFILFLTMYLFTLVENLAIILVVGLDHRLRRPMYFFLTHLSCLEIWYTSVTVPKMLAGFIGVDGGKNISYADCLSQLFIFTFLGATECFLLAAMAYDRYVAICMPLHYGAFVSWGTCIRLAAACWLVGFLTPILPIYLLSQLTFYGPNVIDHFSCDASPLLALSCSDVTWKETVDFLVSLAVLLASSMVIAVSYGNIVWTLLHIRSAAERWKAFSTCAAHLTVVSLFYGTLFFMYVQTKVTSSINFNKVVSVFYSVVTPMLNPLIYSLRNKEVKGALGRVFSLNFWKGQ
Outline: as §1

Measured: odorant receptor agonist call;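 further: active if original authors judged signal statistically different from baseline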

CCCCC(S)C(C)CO (configuration not stated)
inactive: all assays above

CCC(S)C(C)CO (configuration not stated)
inactive: all assays above
